Assay outcomes as filed in PubChem.
SKKanGAS inh = blocks kanamycin growth of S. pyogenes SKKanGAS strain. BacTiter-Glo, 6 h. inhibition, % at 7.5 µM. hit rate 1.3% among 300,000. AID 1662;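 active = mean replicate score, as percent of positive control median, at least 50; inconclusive = mean below 50 but one replicate at or above 50; inactive = mean and every replicate below 50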;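 also: strain carries kanamycin resistance gene driven by streptokinase promoter and grows in 40 µg/ml kanamycin; loss of luminescence reflects streptokinase promoter inhibition or plain growth inhibition; 0% = median of DMSO wells and 100% = positive control at its reference dose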
FN deposition inh = fibronectin deposition inhibition; AH1F fibroblasts, Alexa488-fibronectin deposition fluorescence, overnight; inhibition, % at 12.6 µM; hit rate 0.086% among 350,000; AID 743247;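 active = mean inhibition across replicates of 30% or more, regardless of how many single replicates reach that level; inconclusive = mean under 30% yet at least half of replicates reach 30%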;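 also: positive control wells lacked labelled fibronectin entirely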
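test system = AH1F fibroblasts assembling fluorescent fibronectin matrix | quantity = 10000 AH1F cells per well | buffer or medium = DMEM plus 2% serum, read in PBS | doses = single dose, pinned | incubation = 1 h cell attachment, overnight exposure to compound and label | detection = fluorescence at 485 nm excitation, 525 nm emission | read-out basis = inhibition from reduced deposited-fibronectin fluorescence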
PglD DTNB = inhibitors of Campylobacter jejuni PglD acetyltransferase. inhibition, % at 12.5 µM. purified PglD enzyme, DTNB colorimetric CoA detection. hit rate 0.098% among 360,000; in the data active = inhibition above about 16%, passing the limit was not always enough; inconclusive = no clear call, values can overlap the other calls
PfHsp90 yeast 2 = growth inhibition of yeast expressing Plasmodium Hsp90; S. cerevisiae expressing PfHsp90, BacTiter-Glo ATP, 48 h; yeast lacking PDR1 and PDR3 efflux regulators; inhibition, % at 9.4 µM; hit rate 0.32% among 310,000; AID 504621;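 active = every replicate shows inhibition above about 80%, whatever the replicate mean, limit read from the data; inconclusive = mean inhibition reaches the set limit but some replicate falls short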;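 also: 0% = DMSO neutral controls and 100% = 20 µM radicicol positive controls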
Rtt109 Vps75 = blocks Candida albicans Rtt109/Vps75 acetyltransferase activity | Q5AAJ8 | purified Rtt109/Vps75, ThioGlo CoA-SH fluorescence, 4 h | inhibition, % at 34.9 µM | hit rate 0.16% among 330,000 | AID 540336;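 active = inhibition of at least 50% in every replicate; inconclusive = best replicate reaches 50% inhibition but some replicates fall short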
Target sequence (Q5AAJ8 whole entry, looked up): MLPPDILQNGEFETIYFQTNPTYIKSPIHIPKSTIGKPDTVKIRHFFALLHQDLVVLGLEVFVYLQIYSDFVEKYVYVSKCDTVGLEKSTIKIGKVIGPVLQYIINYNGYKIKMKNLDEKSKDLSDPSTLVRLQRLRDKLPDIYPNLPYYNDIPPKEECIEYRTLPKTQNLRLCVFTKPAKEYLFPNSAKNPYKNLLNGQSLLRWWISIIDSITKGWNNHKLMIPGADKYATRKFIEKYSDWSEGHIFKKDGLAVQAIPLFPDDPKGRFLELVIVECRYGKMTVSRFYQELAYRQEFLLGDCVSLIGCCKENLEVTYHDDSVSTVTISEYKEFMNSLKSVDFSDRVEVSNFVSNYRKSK
CSC inhib = cancer stem cell inhibition; cancer stem cell-like cells viability, luminescence; inhibition, % at 7.5 µM; hit rate 1.1% among 300,000; in the data active = inhibition above about 75%; inconclusive = no clear call, values can overlap the other calls; tested in HMLE shEcad cells
An asterisk follows results filed as active; ? = inconclusive; . = no result given. Compounds with a hit are over-represented: about 1.7% of the library has one in this group of screens.

SMILES	SKKanGAS inh	FN deposition inh	PglD DTNB	PfHsp90 yeast 2	Rtt109 Vps75	CSC inhib
COc1ccc(C(=O)NNC(=S)NC(=O)c2ccc(F)cc2)cc1Br	103*	-3	1	.	.	33
COc1ccc([C@H]2CC(=O)C=C(c3ccc(F)cc3OCc3ccccc3)C2)cc1	.	-5	-3	-2	2	-1
CC(C)C(=O)Nc1ccc(C(=O)NNC(=S)NC(=O)c2cccs2)cc1	?	4	7	19	3	9
Cc1cc(C)nc(N/N=C/c2cc(Br)ccc2O)n1	69*	-2	8	-51	-3	41
CC(C)N=C(N)N=C(N)Nc1ccc(Cl)cc1	.	-1	1	-7	-6	.
Cn1c(=O)c2c(SCC(=O)N3CCOCC3)nc(-c3ccccc3F)nc2n(C)c1=O	61*	9	0	33	-3	-12
CCC(=O)NC(c1ccco1)c1cc(Cl)c2cccnc2c1OC (stereo not drawn)	.	11	3	.	-1	-14
O=C(CCCSc1nc2ccccc2[nH]1)NC1CCCCC1	-6	.	.	-14	56*	.
C[C@@H]1CN([C@@H](C)CO)C(=O)c2cc(NS(=O)(=O)c3ccc(Cl)cc3)ccc2O[C@@H]1CN(C)CC1CC1	.	.	-2	.	.	.
Cc1[nH]c2ccccc2c1C(C#N)(C#N)C1C(=O)c2ccccc2C1=O	65*	11	-7	1	3	34
Nc1nonc1-n1nnc(C(=O)N/N=C/c2cc(Cl)ccc2O)c1CN1CCCCCC1	50*	5	-6	-7	-16	?
OC(COc1cccc2ccccc12)CN1CCN(c2cccc(Cl)c2)CC1 (stereo not drawn)	52*	1	-4	-2	-3	36
O=[N+]([O-])c1cccc(-c2csc(Nc3ccccc3)n2)c1	.	3	-2	-11	12	94*
CC(NNC(=S)N1CCN(c2ccccn2)CC1)c1nccc2ccccc12 (stereo not drawn)	.	3	.	121*	-5	.
C[C@H](CO)N1C[C@H](C)[C@@H](CN(C)CC2CCCCC2)OCc2cn(nn2)CCCC1=O	.	-16	0	.	.	.
CC(/C=C1\SC(=S)N(NC(=O)c2ccc(O)cc2)C1=O)=C\c1ccccc1	47	9	.	-33	2	76*
Cc1ccc(C)c2sc(N3CCN(C(=O)c4ccc([N+](=O)[O-])o4)CC3)nc12	65*	0	-3	.	20	24
Cc1cc(NC(=O)c2ccc(C)s2)n(-c2nc3ccccc3[nH]2)n1	52*	3	.	-37	.	-2
COc1ccc2sc(-c3ccc(N(C)C)cc3)c(C#Cc3cncn3C)c2c1	.	4	6	13	-22	104*
C[C@H]1CN([C@@H](C)CO)C(=O)Cc2cc(NC(=O)Nc3ccc(F)cc3)ccc2O[C@H]1CN(C)Cc1ccncc1	.	.	2	.	.	.
CN(C)CC(=O)Nc1ccc2c(c1)[C@H]1C[C@@H](CC(=O)N3CCN(C)CC3)O[C@@H](CO)[C@H]1O2	.	6	3	.	.	.
O=C(NC(=S)N(Cc1ccccc1)Cc1ccccc1)c1ccccc1F	94*	-29	1	-23	-8	35
O=C(O)c1ccc(-c2nc(-c3ccc(Cl)c(Cl)c3)cs2)cc1	57*	.	.	3	3	.
CCCCCC(=O)N(O)C1CC(=O)N(c2ccccc2)C1=O (stereo not drawn)	3	.	.	105*	8	17
Cc1cc(C)c(OCCCCN2CCC(C)CC2)c(Br)c1	1	.	.	12	7	82*
SMILES	SKKanGAS inh	FN deposition inh	PglD DTNB	PfHsp90 yeast 2	Rtt109 Vps75	CSC inhib
O=C(C[C@@H]1CC[C@H]2[C@@H](COC[C@H](O)CN2S(=O)(=O)c2ccccc2F)O1)NCc1ccccc1Cl	.	0	2	.	.	.
Cc1ccc(C(=O)NNC(=O)c2ccc(S(=O)(=O)N3CCCCC3)cc2)cc1	.	1	0	-5	10	-1
CCOc1ccc2oc(C(=O)O)c(C)c2c1	-5	-2	1	32	-12	-6
COc1cc(C(=O)N/N=C/c2ccc(OC(=O)c3cccc(C)c3)cc2)ccc1O	52*	2	1	13	0	-5
CC1CCCCC1NC(=O)/C(C#N)=C/c1ccccc1F (stereo not drawn)	9	5	0	121*	.	81*
C/C(=N\Nc1cc(-c2ccccc2)nc(-c2ccccc2)n1)c1ccc(O)c(C)c1	98*	1	-4	11	2	.
Cc1nc(N)sc1-c1csc(N(C)c2ccc(O)cc2)n1	64*	.	6	-1	6	7
CNC(=O)C1CC(=O)N(CCc2ccc(OC)c(OC)c2)C(=Nc2ccc(F)cc2)S1 (stereo not drawn)	1	0	2	15	6	-8
Cc1ccc(-c2nc(-c3ccccn3)no2)cc1	59*	.	-1	55	-1	70
O=C(NC(=S)NNC(=O)c1ccccc1O)c1ccc(F)cc1	81*	-5	3	43	-5	11
CN1C(=O)/C(=C/c2cccc(Cl)c2)Sc2ccc(C(=O)NCc3cccnc3)cc21	48	-18	-6	0	-9	96*
N#CC(C(=O)C12CC3CC(CC(C3)C1)C2)c1nc2ccccc2[nH]1 (stereo not drawn)	80*	.	5	-30	8	44
C[C@H](CO)N1C[C@H](C)[C@@H](CN(C)Cc2ccc(C(F)(F)F)cc2)OCCCC[C@H](C)Oc2ccc(NC(=O)Nc3ccc(F)cc3)cc2C1=O	.	6	-7	.	.	.
CC(C)C[C@H](NC(=O)N1CC(=O)Nc2ccccc21)C(=O)N[C@H](C(=O)O)c1ccccc1	63*	.	-5	-20	-10	-10
Cc1ccc(S(=O)(=O)N2CC3(C)CN(S(=O)(=O)c4ccc(C)cc4)CC(C)(C2)C3=O)cc1	0	34*	-1	-11	6	5
O=C1CCCc2[nH]c3cccc(/C(=C/c4ccccc4)c4ccccc4)c3c21	7	4	2	-47	1	31
CC1(C)COCN1C(=O)c1ccc(C#N)cc1	-1	2	7	-3	19	-6
O=C(/C=C/c1ccc(O)c([N+](=O)[O-])c1)c1ccc2ccccc2c1	9	-3	-3	-19	0	-6
Cc1ccccc1CS(=O)(=O)c1nnc([C@H](Cc2ccccc2)NC(=O)OC(C)(C)C)o1	17	.	-3	109*	5	99*
COc1cc(C(=O)NC(=S)Nc2ccc(NC(=O)c3ccco3)cc2)cc(OC)c1OC	66*	0	.	-11	5	1
CCc1sc(C(=O)Nc2cccc(C(C)=O)c2)cc1C	-13	.	-5	2	52*	-6
C[C@H](NC(=O)C[C@H]1CC[C@@H]2[C@H](COC[C@H](O)CN2C(=O)Nc2ccccc2)O1)c1ccccc1	.	3	-1	.	.	.
COc1ccc(/C=C(\NC(=O)c2ccccc2)C(=O)N2CCN(C)CC2)cc1	-2	2	2	15	-3	.
